# Screening data: PubChem BioAssay, several laboratories
# This is one part of a sample in which hits are shown more often than they occur.
# CHOP UPR activ: activators of apoptotic CHOP UPR arm, primary screen, cell-based, CHO-CHOP luciferase reporter, luminescence, uHTS; UPR activation; percent of tunicamycin response over DMSO baseline; AID 449763, 2010; activation, % at 10 µM; hit rate 0.34% among 330,000;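 active means at 10 µM dose, activation of 40% or more, normalized to positive control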;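 further: 100% = tunicamycin at 10 µg/mL and 0% = DMSO alone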
#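 Evaluation: % reporter activation, DMSO baseline versus tunicamycin full activation; System: CHO-CHOP luciferase reporter cell line; Input: 500 cells/well; Incubation: 6 h compound treatment, 37 °C; Measured by: Steady-Glo luciferase luminescence; Dosing: one dose, 10 µM in 0.5% DMSO; Buffer or medium: F12 medium, 10% FBS; Benchmarks: positive tunicamycin 10 µg/mL, negative DMSO alone.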
# GAA850 FXN act: FXN promoter activators, primary screen, cell-based, luciferase luminescence, HEK293 lucGAA850 | HEK293 lucGAA850 FXN promoter luciferase reporter, 24 h; percent of 10 µM SAHA response | activation, % at 6 µM | hit rate 0.56% among 360,000 | AID 540364, 2011;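 active means activation above the average of all compounds screened plus 3 SD, cutoff fixed separately per campaign, cut at about 7.5% in these data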;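 further: 0% = DMSO wells and 100% = 10 µM SAHA wells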
# CHOP inhibitor: inhibitors of CHOP promoter induction, primary screen, cell-based, unfolded protein response, luciferase reporter; CHO-K1 CHOP-promoter luciferase, tunicamycin-induced, 15-18 h; inhibition, % at 10 µM; AID 2732, 2010; hit rate 3.8% among 220,000;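 active means compounds that reduced the stress-induced luciferase reporter signal by more than about 70% of percent inhibition, limit read from the data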;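 further: 0% = tunicamycin plus vehicle and 100% = wells without tunicamycin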
# UPR XBP1 act: activators of adaptive XBP1 UPR arm, primary screen, cell-based, CHO-XBP1 luciferase reporter, luminescence, uHTS; IRE1-XBP1 UPR activation; percent of tunicamycin response, DMSO as zero; activation, % at 20 µM; hit rate 0.33% among 330,000; AID 463104, 2010;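 active means versus positive control, 20 µM dose yields 30% or more activation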;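 further: 100% = tunicamycin at 10 µg/mL and 0% = DMSO only wells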
#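 Assay system: IRE1-XBP1 luciferase reporter CHO line. Input: 1000 cells/well. Buffer or medium: F12 with 10% serum. Doses: 20 µM, 1% DMSO. Times: overnight seeding at 37 °C, 6 h compound treatment at 37 °C. Technique: Steady-Glo luciferase glow luminescence, 10 min after reagent addition.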
# CHOP confirm: retest of CHOP induction inhibitors, confirmation, cell-based; shares compounds with CHOP inhibitor; CHO-CHOP promoter luciferase reporter, tunicamycin-induced, luminescence; inhibition, % at 10 µM; hit rate 45% among 2,100; AID 504437, 2011;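 active means mean of three repeat readings of reporter signal inhibition above a set limit, cut at about 70% in these data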;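 further: 0% = tunicamycin plus vehicle and 100% = wells lacking tunicamycin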
# An asterisk follows results filed as active; . = no result shown.
SMILES,CHOP UPR activ,GAA850 FXN act,CHOP inhibitor,UPR XBP1 act,CHOP confirm
FC(F)(F)c1cc(-c2ccco2)nc(NCc2cccnc2)n1,-1,0,21,-3,.
CC(C)(C)n1nnnc1CN(Cc1ccc(F)cc1)Cc1ccco1,-1,1,101*,-1,62
COc1ccc(N=C2C(=O)Nc3ccccc32)cc1,0,-1,14,-1,.
COc1ccc(NC(=O)c2oc3ccccc3c2NC(=O)C(C)(C)C)cc1,0,0,103*,7,14
CCCC(=O)N1CCC1(C)C(=O)Nc1scc(C)c1C#N (configuration not stated),.,2,.,.,.
O=C(Nc1nnc(COc2ccccc2F)s1)Nc1ccccc1F,0,-1,99*,5,-6
Cc1ccsc1/C=N/NC(=O)Cc1ccc(Cl)cc1,-1,-1,35,0,.
COc1ccc2[nH]c(=O)c(CN(C3CCCCC3)C(c3nnnn3Cc3ccco3)C(C)C)cc2c1 (configuration not stated),-7,6,102*,-2,52
C/C(=N\NC(=O)COc1ccccc1-c1ccccc1)c1ccc(O)cc1O,2,-4,104*,1,46
CC(=O)N1CCc2c(sc(NC(=O)c3ccc(S(=O)(=O)N(C)CC4CCCO4)cc3)c2C(N)=O)C1 (configuration not stated),.,-1,.,.,.
CCOc1cc(CNc2ccc(N3CCCCC3)cc2)cc(Br)c1OCC(=O)NC(C)(C)C,2,0,17,-3,.
COc1cc(Cl)ccc1OC1(C)CCN(Cc2cccn2-c2nccs2)C1 (configuration not stated),.,-2,.,.,.
O=[N+]([O-])c1ccccc1C1Nc2cccc3cccc(c23)N1,4,2,106*,1,12
O=C(Nc1cc(Cl)cc(Cl)c1)c1cccc(OC(F)F)c1,4,2,97*,6,24
COC(=O)c1c(NC(=O)Nc2ccc(Cl)cc2)sc(C)c1C,0,-1,100*,3,99*
Cc1ccc(F)c(S(=O)(=O)NC(=O)C2(C)CCN2C(=O)Cc2ccsc2)c1 (configuration not stated),.,0,.,.,.
Cc1ccc(C(NC(=O)C2CCN(Cc3ccc(Cl)c(Cl)c3)CC2)c2ccccn2)cc1 (configuration not stated),.,5,.,.,.
COc1cc(CNc2ccc3[nH]c(=O)[nH]c3c2)cc(Br)c1OCC(=O)NC(C)(C)C,2,5,30,1,.
NC(Cc1ccccc1)c1csc(NC(=O)c2cccc(OC(F)(F)F)c2)n1 (configuration not stated),.,-2,.,.,.
CC(=O)NC(C)(c1ccccc1)c1nc(-c2cnc3ccccc3c2)cs1 (configuration not stated),.,4,.,.,.
COc1ccc(S(=O)(=O)NC(=O)C2(C)CCN2C(=O)Cc2cccc3ccccc23)cc1 (configuration not stated),.,1,.,.,.
Cc1onc(-c2c(F)cccc2Cl)c1C(=O)Nc1cc(S(=O)(=O)N2CCCCC2)ccc1O,.,0,.,.,.
O=C(C[C@@H]1C[C@H]2c3cc(NC(=O)c4cccnc4)ccc3O[C@H]2[C@H](CO)O1)NCc1ccc(Oc2ccccc2)cc1,.,-1,.,.,.
Oc1c(Cl)cc(Cl)cc1CNc1ccc(Br)cn1,2,3,104*,2,-2
Cc1noc(C)c1-c1ccc(C(=O)Nc2ccccc2)c2occc12,.,4,.,.,.
SMILES,CHOP UPR activ,GAA850 FXN act,CHOP inhibitor,UPR XBP1 act,CHOP confirm
O=C(N/N=C/c1c[nH]c2ccccc12)c1cc(-c2ccccc2)n[nH]1,-1,2,14,3,.
COCCNC(=O)C1(C)CCN(Cc2noc(-c3c(C)noc3C)n2)C1 (configuration not stated),.,1,.,.,.
Cc1cc2c3c(c1)C(C)(c1ccccc1)CC(C)(C)N3C(=O)C21C(C#N)=C(N)OC2=C1C(=O)CC(C)(C)C2 (configuration not stated),-1,-2,107*,2,97*
Cc1ccc(C(=O)N/C(=C\c2ccc(Br)cc2)c2nc(=S)[nH][nH]2)cc1,0,3,108*,-1,122*
O=C(CSc1nc2ccc(Cl)cc2[nH]1)c1c[nH]c2ccccc12,1,1,101*,-1,26
Cc1ccc2nc(NC(=O)CSCC(=O)OCC(=O)c3ccc(Br)cc3)sc2c1,-7,-10,100*,-3,107*
CCOC(=O)C1=C(O)/C(=C\c2ccc(CNC(=O)C(=O)Nc3ccc(C)c(C)c3)o2)N=C1C,.,.,109*,.,-3
Cc1ccc2[nH]c3c(c2c1)CN(C(=O)CN1CCN(c2cccc(C)c2C)CC1)CC3,-1,-2,102*,-5,112*
O=C1/C(=C/c2ccncc2)SC(=S)N1C1CCS(=O)(=O)C1 (configuration not stated),8,-4,104*,-5,103*
CCN(CC)S(=O)(=O)c1cccc(NC(=O)Nc2cccc(C(F)(F)F)c2)c1,10,-6,100*,8,124*
COc1ccc(OCc2cccc(C(=O)O)c2)cc1,-11,-1,105*,-14,126*
CCOc1ccc(OCc2ccc(C(=O)N3N=C(C(F)F)CC3(O)C(F)F)o2)cc1 (configuration not stated),1,3,99*,-4,-11
O=C(O)c1ccc2c3c(cccc13)C(=O)N(c1ccccc1)C2=O,-2,3,53,-3,.
O=C(Nc1cccc2c1CCCC2)c1cc(C2CCCCN2C(=O)CCCc2ccccc2)on1 (configuration not stated),.,0,.,.,.
N/C(=N\c1nc2ccccc2o1)NC(=O)c1ccccc1NC(=O)c1ccccc1,0,1,38,5,.
CCc1cccc(C)c1NC(=O)COC(=O)Cc1ccccc1,.,0,.,.,.
CN(/N=C/c1ccncc1)c1cnn(-c2ccc(F)c(Cl)c2)c(=O)c1Cl,2,2,100*,-2,3
O=C(N/N=C/c1ccc([N+](=O)[O-])s1)c1cccc(Br)c1,-2,-3,97*,1,61
N#CC(c1ccccc1)C(CC(=O)c1ccccc1)c1ccccc1 (configuration not stated),.,-1,.,.,.
CCOC(=O)C1(C)CCN1C(=O)COc1ccc(C(C)(C)C)cc1 (configuration not stated),.,2,.,.,.
CC(C)(C)c1ccc(C(=O)Oc2ccc3c(c2)OCC3=O)cc1,3,3,47,8,.
O=C(NCC1CCCO1)c1nn2c(C(F)(F)F)cc(-c3ccco3)nc2c1Cl (configuration not stated),0,0,.,-3,.
